Source: ChEMBL document CHEMBL4513216, “Probing the Open Global Health Chemical Diversity Library for Multistage-Active Starting Points for Next-Generation Antimalarials” (ACS Infect Dis, 2020)

Assay: Toxicity liver stage against HepG2, at 10uM
Assay type: cell-based
Set-up: test concentration 10 uM, cell line HepG2-A16-CD81EGFP
Conditions: human, HepG2-A16-CD81EGFP cells; read-out: INHIBITION
Procedure, shortened: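 Uninfected HepG2-A16-CD81EGFP cells, 3 × 10^3 per well, 1536-well, plated on prespotted compound at 10 μM final, parasite-free screening media added to match infected plates; puromycin 10 μM positive, DMSO 0.5% negative; run in parallel with 48 h PbLuc assay at 37 °C, 5% CO2; viability by CellTiter-Glo luminescence, normalized to controls.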

SMILES | cytotoxicity at 10 µM
COc1ccc(-c2csc(N)c2C#N)cc1OC | -2.46%
COc1c(Br)cc(Cl)cc1NCc1c(C)noc1C | 12.8%
CCOC(=O)CCCNC(=O)CN1CCN(c2ncccn2)CC1 | -13.3%
CN1C[C@@H](O)[C@]2(CCN(C(=O)OCc3ccccc3)C2)S1(=O)=O | -0.53%
O=C1CCNc2ccc(F)cc2CN1Cc1ccco1 | -1.36%
COC1CN(C(=O)CC(C)C)CCC(=O)N(C)c2ccccc21 (stereo unspecified) | -2.72%
Cn1cccc1C(CNC(=O)COc1ccc(Cl)cc1Cl)N1CCCC1 (stereo unspecified) | -8.64%
CC(=O)NCc1cc(-c2cccs2)n(C2CCCC2)n1 | 3.29%
CNC(=O)c1nc2c(s1)CCN(C(=O)c1ccccc1)CC2 | 11.1%
CS(=O)(=O)N1CC[C@@H]2O[C@@H](COCC(=O)N3CCCC3)CC[C@@H]21 | -0.879%
CC(C)NC(=O)N1CCN(C(=O)c2ccco2)CC2(CC(=O)N(C)C2)C1 (stereo unspecified) | 6.15%
O=C(COc1coc(CN2CCCCCC2)cc1=O)c1ccccc1 | 4.21%
Cc1cc(C(=O)N2C[C@@H]3[C@@H](C2)OCC(=O)N3CC2CC2)no1 | -10.4%
CCS(=O)(=O)Nc1ccn(Cc2cccc(F)c2)n1 | 6.22%
COC(=O)c1ccc(NS(=O)(=O)c2cnc(NC(C)=O)s2)cc1 | 9.35%
CSc1cccc(NC(=O)Nc2c(O)oc3ccccc3c2=O)c1 | 4.45%
CCCC1c2cccn2CCN1S(=O)(=O)N1CCOCC1 (stereo unspecified) | 1.26%
CN(CC1(C)COC1)C(=O)c1cc(-c2ccnn2C)nc2ccccc12 | 6.57%
O=C(c1ccc2[nH]nnc2c1)N1CC[C@H](O)[C@]2(CCCO2)C1 | -2.98%
O=C(O)COc1ccc(CN2CCCC(Cc3cccnc3)C2)cc1 (stereo unspecified) | -4.98%
CC(=O)N1CCC(c2cncc(Cl)n2)CC1 | 3.8%
CN(C)c1nc(O)cc(C2CCN(C(=O)Cc3ccccn3)C2)n1 (stereo unspecified) | -0.399%
Cc1cc(Nc2cnccn2)nc(C2CCCN(CCO)C2)n1 (stereo unspecified) | -5.87%

SMILES | cytotoxicity at 10 µM
CC(=O)N1CCC(c2ncc3c(n2)CCN(C(=O)c2ccccc2)C3)C1 (stereo unspecified) | -8.69%
NC(=O)C1(CCCc2ccncc2)CCCN1 (stereo unspecified) | -21.5%
C=Cn1cc(CN2CCc3nc(-c4cccnc4)nc(O)c3C2)c(C)n1 | -6.94%
COc1ccccc1N1CCC(NCc2c(C)noc2C)C1 (stereo unspecified) | 1.81%
O=C(C[S+]([O-])c1ccc(F)c(F)c1)NCc1cc(F)cc(F)c1 (stereo unspecified) | 5.58%
O=C(Cc1cccc(F)c1F)N1CCOC(c2cccc(O)c2)C1 (stereo unspecified) | 0.0788%
Cc1ccc(F)cc1S(=O)(=O)NCc1[nH]ncc1Br | 10.3%
CC(NCCn1cccn1)c1ccccc1Cl (stereo unspecified) | -5.03%
CCCC(C)CS(=O)(=O)NCc1cccnc1OC (stereo unspecified) | -18%
COc1cc(NC(=O)N(C)CC2CC2)ncn1 | 7.09%
CNC(=O)NCCc1csc2ccccc12 | 2.22%
CCOc1ncccc1CNS(=O)(=O)c1ccc2c(c1)CCCC(=O)N2 | 12.1%
Cc1cccc(C(=O)N2CCSCC2)c1NC(=O)c1ccsc1 | 3.85%
NC(=O)Cn1c(SCc2noc(-c3ccsc3)n2)nnc1C1CC1 | 15.4%
CSCCC(NC(N)=O)C(=O)Nc1ccc(-n2cccn2)nc1 (stereo unspecified) | 4.78%
CCS(=O)(=O)c1ccc(N2CCC(NC(=O)C(C)SC)CC2)cc1 (stereo unspecified) | 7.99%
CC(C)COCC(C)NC(=O)NCc1cccc(-n2cncn2)c1 (stereo unspecified) | -0.662%
Cc1ccc(-c2nc(CN3CC(n4nc(C)cc4C)C3)no2)cc1 | -1.64%
Cc1nsc(NCCNS(=O)(=O)c2cccc(Cl)c2)n1 | 5.62%
CC(=O)NCCNC(=O)CN1CCCC1Cn1nc(C)nc1C (stereo unspecified) | -1.26%
CN(CCc1ccncc1)C(=O)C1CSCN1C(=O)C1CCCC1 (stereo unspecified) | -7.39%
O=C(Nc1ccc(CCN2CCSCC2)cc1)NC1CC1 | -12.1%
CSc1nc(C2CC2)nc(C)c1C(=O)NCc1ccco1 | 5.25%

SMILES | cytotoxicity at 10 µM
CN(C(=O)C1CCC1)C1CCN(c2ccccc2Cl)C1=O (stereo unspecified) | -0.949%
c1ccc(OCc2nc(CNCCn3cccn3)cs2)cc1 | 7.53%
CCN(Cc1ccoc1)C(=O)NC1CCN(C(=O)OC(C)(C)C)C1 (stereo unspecified) | 3.65%
CC(C)c1noc(CNc2ccc(OC(F)F)cc2OC(F)F)n1 | 23.6%
O=C(NCc1nncn1C1CC1)c1ccc(F)c(COCC2CC2)c1 | 10.2%
Cc1ccc(C(=O)NS(C)(=O)=O)cc1S(C)(=O)=O | 4%
CCc1nnsc1C(=O)N(C)Cc1ccco1 | -45%
CCCOCC(=O)NC1CCc2nc(C)cn2C1 (stereo unspecified) | -2.88%
CC(=O)N1CCC(c2nc3ccc(C)cn3n2)CC1 | 0.819%
Cc1nocc1C(=O)N1CCOC2(COCCN(CC3CC3)C2)C1 (stereo unspecified) | 3.42%
Cc1cccc(NC(=O)N2CC(C(=O)NC(C)C)C3(CCOCC3)C2)c1 (stereo unspecified) | -75%
CCN(CCOC)C(=O)c1ccc2c(c1)nc(N1CC[C@H](O)C1)n2C | -2.96%
CCC(O)CNc1ccc(-c2nc(CC(C)C)no2)cn1 (stereo unspecified) | -6.19%
Cc1nc(C(C)C)sc1C(=O)N1CCC(N2CCSCC2)CC1 | -3.54%
CNc1ncc(C(=O)N[C@H]2CN(CCCSC)C[C@@H]2C2CC2)cn1 | 1.33%
CCN(CC)c1ncccc1CNC(=O)c1cc2nc(C)cc(C)n2n1 | 6.43%
O=C(O)CC[C@@H]1CN(c2ncccc2F)CC[C@@H]1N1CCOCC1 | -9.11%
COc1cc(CN2CC[C@@H](N3CCCCCC3)[C@H](O)C2)cc(Cl)c1OC | -1.47%
O=C(CCc1cc(Cl)no1)N1CCCCC1CCN1CCOCC1 (stereo unspecified) | -9.97%
Clc1ccccc1OC1CN(CC2CCOC2)C1 (stereo unspecified) | -0.745%
CCCc1ccc(CN2CCC3(CCC(=O)N(C(C)C(=O)O)C3)CC2)o1 (stereo unspecified) | -2.69%
CCN1CC(C(=O)NCCc2csc(-c3ccncc3)n2)CCC1=O (stereo unspecified) | -11.3%
COc1ccc(F)c(-c2ccnc(N)c2)c1 | 8.52%

SMILES | cytotoxicity at 10 µM
O=C(O)CC1COCCN1Cc1ccccc1OCCc1ccccc1 (stereo unspecified) | 2.4%
O=C(NCCC1CN(Cc2c[nH]cn2)CCO1)Nc1ccccc1 (stereo unspecified) | -1.92%
CCC(=O)N1CCC2(CC1)c1nc[nH]c1CCN2S(C)(=O)=O | -11.4%
COc1ccccc1C1CNC(=O)c2nc(-c3ncc[nH]3)[nH]c2C1 (stereo unspecified) | -8.6%
c1ccc(Cc2noc(CN3CCCCC3Cn3cccn3)n2)cc1 (stereo unspecified) | -0.945%
Cc1csc(C2CCCCN2C(=O)c2c[nH]c(C)n2)n1 (stereo unspecified) | -33.7%
Cc1noc(Cl)c1CCC(=O)N1CCN(Cc2ccncc2)CC1 | -14.2%
Cc1nc(C)n(CC2CN(Cc3ccc4c(c3)OCCO4)CCO2)n1 (stereo unspecified) | -3.63%
O=C(CCc1ccccc1F)N1CCC(Nc2cccnn2)CC1 | -3.78%
c1cnn(CC2CN(Cc3nnc(C4CC4)o3)CCO2)c1 (stereo unspecified) | -5.09%
Cc1noc(C)c1CCC(=O)N1CCCN(C)CC1 | -14.1%
Cc1noc(C)c1CCC(=O)N1CCN(Cc2cscn2)CC1 | -6.28%
Cc1ccc(CC(=O)N2CCC(Nc3ccc(C)nn3)CC2)cn1 | -4.75%
CC(C)c1nccn1C1CCCN(C(=O)c2cn3cccnc3n2)C1 (stereo unspecified) | -3.63%
Cc1cccc(OCCCN2CCC(N(C)Cc3noc(C)n3)C2)c1 (stereo unspecified) | -2.61%
CCN1CCN(CCNC(=O)c2sc(C)nc2C)CC1 | 0.927%
COCCc1noc(CN2CCCC2Cn2nc(C)cc2C)n1 (stereo unspecified) | -1.92%
CC(C)c1nc(C2CCCN(C(=O)c3ccc4c(c3)COC4)C2)no1 (stereo unspecified) | -7%
COc1ccc(CC(=O)N2CCCC2Cn2cc(C)cn2)cc1OC (stereo unspecified) | -17.9%
CC(C)c1nccn1C1CCCN(C(=O)c2cccc3[nH]ncc23)C1 (stereo unspecified) | -0.35%
Cc1occc1CN(C)Cc1nc2c(cnn2C)c(=O)[nH]1 | 2.11%
CSCCC(=O)NS(=O)(=O)c1ccc2c(c1)OCCO2 | -14.7%
O=C(O)C1CCCCN1C(=O)c1cccc(C(F)(F)F)c1 (stereo unspecified) | -5.95%

SMILES | cytotoxicity at 10 µM
COc1ccccc1CC(=O)N1CCC(NCc2c[nH]nc2C)CC1 | -13.5%
O=C(NCCNc1ncccn1)Nc1cc(C(F)(F)F)c[nH]c1=O | -4.69%
O=C(Cc1ccccc1)N1CCN(Cc2noc(C3CC3)n2)CC1 | 1.15%
Cc1cc(C)n(C2CCCN(C(=O)c3cnc4onc(C)c4c3)C2)n1 (stereo unspecified) | 5.17%
Cn1cc(CN(Cc2ccccc2)Cc2ccccn2)cn1 | 19.1%
O=C(CN1CCC(c2cc(=O)n3c(n2)CCCCC3)C1)N1CCCCC1 (stereo unspecified) | -22.8%
Fc1ccc(CN2CCC(F)(F)C3(CCN(c4cnccn4)C3)C2)cc1 (stereo unspecified) | 8.62%
CNC(=O)CNCc1c[nH]nc1-c1cc2ccccc2o1 | 6.7%
Cn1cccc1C(=O)N1CCO[C@H]2[C@H](OCc3cccnc3)CC[C@@H]21 | 7.2%
Cn1cccc1C(=O)N1CC[C@@H]2[C@@H]1CC(=O)N2CCN1CCOCC1 | -7.41%
CN1CC(=O)N(c2ccsc2)CC12CCN(C(=O)Nc1ccccc1)C2 (stereo unspecified) | -78.7%
NC(=O)COc1ccc(CNCc2cc(F)ccc2F)cc1 | 18.5%
c1ccc(OCC2C[C@@H]3[C@@H](C2)OCCN3CC2CCOCC2)nc1 (stereo partly specified) | 2.75%
CN(C)[C@@H]1CCN(CC2CC2)[C@H]1Cc1cnn(C)c1 | -76.9%
CC(C)(C)n1cc(CNC2CCN(C(=O)c3ccoc3)CC2)cn1 | 6.35%
COCCN1CC[C@H]2OCC[C@@H](C(=O)N3CCCO3)[C@H]2C1 | 4.55%
CN1CC(=O)N(c2cccc(F)c2)CC12CCN(Cc1cccnc1)C2 (stereo unspecified) | 9.69%
O=C(Nc1ccc(F)cc1)N1C[C@@H]2C[C@H](C(=O)N3CCOCC3)[C@H](C1)O2 | 3.41%
COCCN1C(=O)[C@@H]2CC[C@H]1CN(S(=O)(=O)c1ccc(OC)cc1)C2 | 6.35%
